Compound activity from PubChem.
TNAP inh hiacc: blocks human TNAP under high phosphate acceptor concentration | purified TNAP, CDP-star luminescence, 1 M DEA | inhibition, % at 20 µM | AID 1135 | hit rate 0.03% among 200,000;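 active means over 50% inhibition of tissue-nonspecific alkaline phosphatase at 20 µM in the single-dose screen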;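 further: plate controls were DMSO wells for no effect and EDTA-quenched wells as full inhibition for full effect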
Target sequence (P05186 whole entry, looked up): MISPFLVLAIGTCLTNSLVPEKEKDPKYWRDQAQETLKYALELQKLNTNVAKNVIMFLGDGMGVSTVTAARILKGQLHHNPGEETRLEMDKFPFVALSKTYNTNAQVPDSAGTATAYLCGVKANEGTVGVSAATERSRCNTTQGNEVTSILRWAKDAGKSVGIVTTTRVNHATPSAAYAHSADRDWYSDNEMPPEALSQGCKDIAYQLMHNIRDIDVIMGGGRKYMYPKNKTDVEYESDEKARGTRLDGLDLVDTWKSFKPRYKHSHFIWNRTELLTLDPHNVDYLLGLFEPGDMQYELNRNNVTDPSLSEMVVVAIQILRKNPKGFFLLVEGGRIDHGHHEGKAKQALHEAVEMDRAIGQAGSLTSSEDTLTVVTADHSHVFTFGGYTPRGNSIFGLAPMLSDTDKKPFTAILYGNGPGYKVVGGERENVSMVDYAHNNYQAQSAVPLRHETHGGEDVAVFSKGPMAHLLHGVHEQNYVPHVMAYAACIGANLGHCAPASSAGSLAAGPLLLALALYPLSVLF
TNAP inh no acc: blocks human TNAP activity with no phosphate acceptor present; P05186; hit rate 0.26% among 200,000; purified TNAP, CDP-star luminescence, 30 min; inhibition, % at 20 µM;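 active means tissue-nonspecific alkaline phosphatase inhibition above about 50% at 20 µM in the single-dose screen, limit read from the data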;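 further: 0% = DMSO negative control and 100% = EDTA positive control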
PKD1 kinase inh: PKD1 (human) kinase inhibition. Q15139. PKD1 kinase fluorescence polarization assay. inhibition, % (test concentration not listed). hit rate 0.056% among 200,000. AID 797; in the data active means inhibition above about 50%
Arbovirus anti: antivirals against arbovirus infection; inhibition, % at 10 µM; AID 1251; arbovirus infection cell-based antiviral screen; hit rate 0.37% among 200,000; in the data active means inhibition above about 30%
TNAP act hiacc: increases human TNAP activity under high phosphate acceptor concentration; 200,000 tested, under 10 active; purified TNAP, CDP-star luminescence, 1 M DEA, 30 min; active compounds read high; 0 = EDTA background, 1 = DMSO-only activity; activation factor at 20 µM;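 active means activation factor at least 2 at 20 µM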
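system = human TNAP | amount = enzyme diluted 1/800 final | reagent = 100 µM CDP-star substrate | signal = luminescent substrate turnover signal | dosing = one dose, 20 µM | benchmarks = EDTA negative control, DMSO positive control | measure = activation factor | timing = 30 min reaction, room temperature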
Numbers without * were called inactive; / = no result given. Most compounds without a hit are left out; they make up all but 0.73% or so of the library.

SMILES	TNAP inh hiacc	TNAP inh no acc	PKD1 kinase inh	Arbovirus anti	TNAP act hiacc
O=C(N/N=C/c1ccco1)c1cc(-c2cccc3ccccc23)n[nH]1	4	27	10	-4	1
CCNC(=O)NC(=O)C(C)Sc1nc2cc(C(=O)OC)ccc2c(=O)n1-c1ccccc1 (stereo unspecified)	1	-9	-2	43*	1
O=C(O)c1ccc(-c2nc(-c3ccc(Cl)cc3)cs2)cc1	-4	-7	-6	41*	1
CCc1n[nH]c2c1/C(=N/O)CCC2	-4	-6	-3	5	1
CC1(C)CNc2cc([N+](=O)[O-])ccc2S1	8	9	-5	10	0.9
CCS(=O)(=O)n1nc(-c2ccccc2)nc1SC	-4	54*	-5	6	1
O=c1/c(=C\c2cccnc2)sc2nc3ccccc3n12	-5	-12	-5	2	1.1
CCn1c(SCC(=O)Nc2sc3c(c2C#N)CCCC3)nnc1-c1ccco1	53*	35	-3	3	0.5
COc1ccc2[nH]c(=O)c(CN(CCCN(C)C)C(=O)Nc3ccc(F)cc3)cc2c1	-6	-9	-9	30*	1.1
COc1ccc2nc(NC(=O)C3=NN(c4ccccc4)C(=O)CC3)sc2c1	0	10	-10	48*	1
COc1ccc2c(c1)nc(SCC(O)c1ccccc1)n2C (stereo unspecified)	-3	-1	2	8	1
Cc1ccccc1-n1c(C)cc(/C=C2/C(=N)N3C(c4ccccc4)=CSC3=NC2=O)c1C	4	-16	-13	-6	1
CC(C)CN(CC(C)C)CC(O)COc1ccccc1Br (stereo unspecified)	-2	-4	7	-5	1
COc1ccccc1Oc1ccc(S(=O)(=O)N2CCCC2)cc1	2	-6	-4	-1	1
O=C(COc1ccccc1Cl)NCCC1=CCCCC1	-2	-9	-2	3	1
CCN(CCNCC(O)COCc1ccc(Cl)cc1)c1cccc(C)c1 (stereo unspecified)	3	-12	-1	-33	1
c1ccc(-c2nc(CSc3n[nH]c(-c4cccs4)n3)cs2)cc1	-5	60*	-1	5	1.1
Nc1nc(-c2ccc(Cl)cc2)nn1C(=O)c1cccnc1	-2	58*	-2	0	1
COc1ccc(-c2[nH]ncc2CNCCn2cccn2)c(F)c1	-4	85*	1	-2	1
CCNC(=O)CC1SC(=Nc2ccc(C)cc2)NC1=O (stereo unspecified)	0	23	-5	1	1
COc1cc(OC)cc(-c2cc(N3C(=O)Nc4ccccc4N3O)n[nH]2)c1	-2	-19	-3	7	1
Cn1cccc1-c1cc(C(=O)N/N=C/C=C/c2ccccc2)[nH]n1	-4	-33	-6	14	1
c1ccc(-c2csc3ncnc(NCCCN4CCOCC4)c23)cc1	-2	-9	2	43*	1
CC1=Nc2ccccc2/C1=C/c1c(N)n2c(S(=O)(=O)CC(C)C)nsc2nc1=O	3	21	-5	6	1
COc1cc(C(=O)Nc2nc(OC)c(-c3ccccc3)c(OC)n2)cc(OC)c1OC	-4	-8	-5	-11	1
SMILES	TNAP inh hiacc	TNAP inh no acc	PKD1 kinase inh	Arbovirus anti	TNAP act hiacc
COc1cccc(C2CC(c3ccc(Cl)cc3Cl)Nc3nc(N)nn32)c1 (stereo unspecified)	-9	-12	-3	41*	1.1
CCOC(=O)N1CCN(C(=O)CCl)CC1	1	-4	-2	3	1
CCOc1ccc2nc(NC(=O)Nc3cccs3)sc2c1	-4	-10	-6	36*	1
CCOC(=O)Cn1cnc2c(cnn2-c2ccc(Cl)cc2)c1=O	-6	-10	-8	7	1.1
CCOC(=O)C1(Cc2ccccc2C(F)(F)F)CCN(C(=O)c2cc(C(C)=O)n[nH]2)CC1	-5	-14	1	4	1.1
Cc1ccc(C(=O)NCC(=O)N/N=C/c2sccc2C)cc1[N+](=O)[O-]	-3	-8	-2	-7	1
CCOc1ccc2nc(NC(=O)Nc3ccccc3)sc2c1	-2	-4	-1	13	1
O=c1[nH][nH]c(-c2ccccc2)c1C=Nc1ccc(OC(F)(F)F)cc1	7	-27	0	-3	0.9
O=C(C[n+]1ccc(C(=O)N/N=C/c2ccc(O)cc2)cc1)c1ccccc1	0	51*	-3	6	1
CCCCn1c(SCC(=O)N2CCN(c3ccccc3)CC2)nc2ccsc2c1=O	-6	-12	3	34*	1.1
Cc1ccc([N+](=O)[O-])cc1NCC(=O)NN	0	79*	-4	2	1
CCOc1ccc(-n2cc(-c3ccc(OC)c(OC)c3)[nH]c2=S)cc1	-1	62*	4	0	1
CCOC(=O)c1c2c3c(cccc3[nH]c1=O)C(=O)c1ccccc1-2	3	-7	2	0	1
CSc1nsc2nc(=O)c(/C=C3\C=Nc4ccccc43)c(N)n12	11	27	1	38*	0.9
C=CCOc1c(Br)cc(/C=N/Nc2ccc(C(=O)O)cc2)cc1OCC	0	-1	0	31*	1
O=C(CCl)N=c1sccn1Cc1cccc2ccccc12	-4	-16	3	31*	1
NC(=O)/C(=N\OC(=O)c1ccco1)c1nc(-c2ccc(Br)cc2)cs1	-6	-27	-8	44*	1.1
COc1ccccc1NC(=O)CN1CCC(n2nnc3cc(F)ccc32)CC1	-3	-9	-9	4	1
Cc1ccc2nc(NC(=O)C3CCN(S(=O)(=O)c4cnc[nH]4)CC3)sc2c1	-2	-1	-5	31*	1
CCc1ccc(NC(=O)CC2C(=O)N(c3ccc(C)cc3)C(=O)N2CCc2ccncc2)cc1 (stereo unspecified)	-1	-2	-4	1	1
Cn1c(SCC(=O)Nc2cccnc2)nnc1-c1ccccc1F	-9	-5	-5	22	1.1
O=C(CN1CCSC1=NCc1ccccc1)c1ccccc1	4	4	8	-8	1
C/C(=N\Nc1nc2ccccc2[nH]1)c1ccc2c(c1)OCO2	-3	-172	4	36*	1
CC1=NN(c2ccc(Cl)c(C(=O)O)c2)C(=O)/C1=C\c1ccc(-c2ccc(C(=O)O)cc2)o1	2	-1	3	2	1
CCn1nc(C)c(Br)c1Nc1ccc(Br)cc1	-3	5	0	-2	1
O=C(c1cc(-c2ccccc2)n[nH]1)N1CCc2c([nH]c3ccccc23)C1c1ccccn1 (stereo unspecified)	-3	62*	0	-8	1
CCC1=NN2C(=N)/C(=C\c3cccn3-c3ccc(C)cc3C)C(=O)N=C2S1	4	2	-3	39*	1
O=C1CSC(=Nc2ccccc2)N1Cc1ccccc1	6	6	3	3	0.9
COc1ccc(-c2csc(NC(=O)Cc3cccc4ccccc34)c2C(=O)O)cc1	-3	-8	4	47*	1
CC(C)(C)c1ccc(C(=O)NNC(=S)NCC2CCCO2)cc1 (stereo unspecified)	0	-180	-6	12	1
